Experimental data as given in ChEMBL document CHEMBL1145787, “Synthesis and structure-activity relationship of N-substituted 4-arylsulfonylpiperidine-4-hydroxamic acids as novel, orally active matrix metalloproteinase inhibitors for the treatment of osteoarthritis” (J Med Chem, 2003).
pIC50: −log10 of the molar value.

Key:
[1] = In vivo inhibitory activity against Matrix metalloprotease enzyme by dialysis implant assay, value is relative to activity of CGS-27023 (35+/-3) at 25 mg/kg. po; type: functional
[2] = target: T1, Disintegrin and metalloproteinase domain-containing protein 17 (Homo sapiens, UniProt P78536); test: Inhibition of Tumor necrosis factor alpha converting enzyme (TACE) at 10 uM
In short: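 Dose–response curves were not generated when inhibition was below 60% at 10 μM.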

Collagenase 3 = Collagenase 3 (Homo sapiens, UniProt P45452)
[3] = In vivo inhibitory activity against Matrix metalloprotease enzyme by dialysis implant assay, value are relative to activity of CGS-27023 (41+/-4) at 25 mg/kg. po; type: functional
Interstitial collagenase = target: T2, Interstitial collagenase (Homo sapiens, UniProt P03956); test: In vitro inhibitory activity against matrix metalloprotease-1
T2 sequence (P03956 whole entry): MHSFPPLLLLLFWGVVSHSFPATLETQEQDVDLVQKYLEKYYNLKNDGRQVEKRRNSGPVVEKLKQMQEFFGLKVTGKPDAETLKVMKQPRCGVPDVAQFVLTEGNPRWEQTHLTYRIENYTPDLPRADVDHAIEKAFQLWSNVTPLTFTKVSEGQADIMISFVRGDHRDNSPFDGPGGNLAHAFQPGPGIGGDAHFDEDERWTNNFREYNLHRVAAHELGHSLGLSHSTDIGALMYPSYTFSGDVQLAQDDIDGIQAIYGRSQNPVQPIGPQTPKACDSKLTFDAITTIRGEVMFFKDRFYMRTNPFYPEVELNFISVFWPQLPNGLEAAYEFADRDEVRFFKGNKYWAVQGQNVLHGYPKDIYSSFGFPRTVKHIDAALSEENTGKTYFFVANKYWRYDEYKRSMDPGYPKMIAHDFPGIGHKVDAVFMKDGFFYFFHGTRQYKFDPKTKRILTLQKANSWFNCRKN

[4] = target: Matrix metalloproteinase-9 (Homo sapiens, UniProt P14780); test: In vitro inhibitory activity against matrix metalloprotease-9.
[5] = target: T1, Disintegrin and metalloproteinase domain-containing protein 17; test: In vitro inhibitory activity against tumor necrosis factor alpha converting enzyme (TACE).
[6] = In vivo inhibitory activity against Matrix metalloprotease enzyme by dialysis implant assay, value are relative to activity of CGS-27023 (71+/-2) at 25 mg/kg. po; type: functional

T1 sequence (P78536 whole entry, the tested form may be a part): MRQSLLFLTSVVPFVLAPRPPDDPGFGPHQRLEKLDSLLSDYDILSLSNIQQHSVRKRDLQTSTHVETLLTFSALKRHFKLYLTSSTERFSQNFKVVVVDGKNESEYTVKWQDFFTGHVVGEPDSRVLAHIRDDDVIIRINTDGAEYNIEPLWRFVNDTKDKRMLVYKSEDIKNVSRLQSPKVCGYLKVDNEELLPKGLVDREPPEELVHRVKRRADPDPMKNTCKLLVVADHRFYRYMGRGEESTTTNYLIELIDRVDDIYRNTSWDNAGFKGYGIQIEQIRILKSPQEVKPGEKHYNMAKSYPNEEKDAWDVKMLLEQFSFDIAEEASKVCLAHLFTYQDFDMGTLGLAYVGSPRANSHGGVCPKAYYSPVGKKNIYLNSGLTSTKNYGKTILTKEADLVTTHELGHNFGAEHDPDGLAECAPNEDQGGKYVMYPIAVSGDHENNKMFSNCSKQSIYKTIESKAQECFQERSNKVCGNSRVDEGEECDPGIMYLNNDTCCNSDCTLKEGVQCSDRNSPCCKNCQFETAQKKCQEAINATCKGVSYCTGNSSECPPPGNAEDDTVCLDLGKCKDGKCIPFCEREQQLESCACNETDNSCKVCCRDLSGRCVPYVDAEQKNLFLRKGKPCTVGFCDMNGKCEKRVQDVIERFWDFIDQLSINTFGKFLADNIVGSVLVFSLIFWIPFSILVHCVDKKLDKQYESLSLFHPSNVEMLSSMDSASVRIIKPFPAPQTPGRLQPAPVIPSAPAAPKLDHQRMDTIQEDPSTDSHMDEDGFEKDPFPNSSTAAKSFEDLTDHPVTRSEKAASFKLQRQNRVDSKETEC
Sequence of Matrix metalloproteinase-9 (P14780 whole entry, the tested form may be a part): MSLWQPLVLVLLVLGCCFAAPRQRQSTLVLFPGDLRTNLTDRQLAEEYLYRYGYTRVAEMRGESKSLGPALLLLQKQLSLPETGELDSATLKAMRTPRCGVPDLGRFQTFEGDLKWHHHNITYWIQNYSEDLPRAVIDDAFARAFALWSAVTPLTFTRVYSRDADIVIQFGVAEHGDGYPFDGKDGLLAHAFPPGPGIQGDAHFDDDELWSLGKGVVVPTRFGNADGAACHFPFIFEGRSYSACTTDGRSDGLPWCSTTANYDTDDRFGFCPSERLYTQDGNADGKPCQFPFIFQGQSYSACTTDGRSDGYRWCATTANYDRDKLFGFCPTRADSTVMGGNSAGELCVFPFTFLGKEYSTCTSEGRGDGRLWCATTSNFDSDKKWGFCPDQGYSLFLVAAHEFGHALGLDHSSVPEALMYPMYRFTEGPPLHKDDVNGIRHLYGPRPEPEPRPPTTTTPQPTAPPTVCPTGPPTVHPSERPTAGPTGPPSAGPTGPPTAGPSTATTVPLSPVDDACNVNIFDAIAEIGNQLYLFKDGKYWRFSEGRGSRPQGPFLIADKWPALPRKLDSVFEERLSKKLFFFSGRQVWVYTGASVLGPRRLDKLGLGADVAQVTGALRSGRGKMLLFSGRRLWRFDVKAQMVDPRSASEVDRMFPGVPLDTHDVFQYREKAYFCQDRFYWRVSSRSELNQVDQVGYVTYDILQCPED

| SMILES | inhibition in vivo at 25 mg/kg [1] | inhibition [2] | pIC50 (Collagenase 3) | inhibition in vivo at 25 mg/kg [3] | pIC50 (Interstitial collagenase) | pIC50 [4] | pIC50 [5] | inhibition in vivo at 25 mg/kg [6] |
| --- | --- | --- | --- | --- | --- | --- | --- | --- |
| CCCCOc1ccc(S(=O)(=O)C2(C(=O)NO)CCN(Cc3ccc(F)cc3)CC2)cc1 | 48% | 39% | 8.30 | – | – | – | – | – |
| COc1ccc(S(=O)(=O)C2(C(=O)NO)CCN(Cc3ccc(-c4cccs4)cc3)CC2)cc1 | – | – | 8.52 | 12% | 6.27 | 7.96 | 6.56 | – |
| O=C(NO)C1(S(=O)(=O)c2ccc(-c3ccco3)cc2)CCN(Cc2ccccc2)CC1 | – | – | – | – | 7.40 | 8.52 | 6.38 | 95% |
